{"data": "Experimental data of several laboratories"}
{"SMILES": "OCc1nc2ccc(NCc3ccc(C(F)(F)F)cc3)cc2[nH]1", "host": "male BALB/c mouse", "matrix": "plasma", "route": "oral", "dose": "10 mg/kg", "half-life [h]": 3.6}
{"SMILES": "Cc1ccc(C(C)C)cc1Oc1nccc(-c2c(-c3ccc(C(F)(F)F)cc3)ncn2C2CCN(CCO)CC2)n1", "host": "male C57BL/6 mouse", "matrix": "liver", "route": "intraperitoneal", "dose": "10 mg/kg", "half-life [h]": 3.1}
{"SMILES": "O=C1CCC(N2Cc3cc(C4CCN(Cc5ccccc5)CC4)ccc3C2=O)C(=O)N1 (centres unmarked)", "host": "male CD-1 mouse", "matrix": "plasma", "route": "intravenous", "dose": "1 mg/kg", "half-life [h]": 3.28}
{"SMILES": "CN(C)C(=O)c1cc2cnc(Nc3ccc(-c4ccc5c(=O)cc(N6CCOCC6)oc5c4)cc3)nc2n1C1CCCC1.Cl", "host": "BALB/c mouse", "matrix": "plasma", "route": "intravenous", "dose": "2 mg/kg", "half-life [h]": 2.8}
{"SMILES": "COc1ccc(C[C@H](NC(=O)[C@H](C)NC(=O)CN2CCOCC2)C(=O)N[C@@H](Cc2ccccc2)C(=O)C2(C)CO2)cc1 (stereo in doubt)", "host": "mouse", "matrix": "plasma", "route": "oral", "dose": "20 mg/kg", "notes": "single dose", "half-life [h]": 0.7}
{"SMILES": "NCc1ccc(-c2nn(Cc3ccncc3)c3ccccc23)o1", "host": "male CD-1 mouse", "matrix": "plasma", "route": "intravenous", "dose": "5 mg/kg", "half-life [h]": 5.4}
{"SMILES": "CC1(CNc2nc(-c3cccs3)nc(Cl)c2-c2c(F)cc(N)cc2F)COC1", "host": "mouse", "matrix": "plasma", "route": "intraperitoneal", "dose": "2.5 mg/kg", "half-life [h]": 1.51}
{"SMILES": "Cc1ncsc1-c1ccc([C@H](C)NC(=O)[C@@H]2C[C@@H](O)CN2C(=O)[C@@H](NC(=O)CCc2ccc(C#Cc3ccc(C(=O)NCCCn4cc(-c5ccc6c(c5)CCN6C(=O)Cc5cccc(OC(F)(F)F)c5)c5c(N)ncnc54)cc3)cn2)C(C)(C)C)cc1", "host": "male C57BL/6 mouse", "matrix": "plasma", "route": "intravenous", "dose": "1 mg/kg", "half-life [h]": 4.6}
{"SMILES": "Cc1ccc(CCC(=O)Nc2nnc(S(N)(=O)=O)s2)cc1", "host": "male BALB/c mouse", "matrix": "plasma", "route": "oral", "dose": "20 mg/kg", "half-life [h]": 4.64}
{"SMILES": "Cc1ccc(N(c2ccc(NC(=O)CN(C)c3ccccc3N3CCCC3=O)cc2)C(C)C)cc1", "host": "male CD-1 mouse", "matrix": "plasma", "route": "oral", "dose": "20 mg/kg", "half-life [h]": 1.48}
{"SMILES": "COC1=CC(c2ccc[nH]2)=N/C1=C\\c1cc(Cc2ccc(OC(F)(F)F)cc2)c(C)[nH]1.Cl", "host": "male CD-1 mouse", "matrix": "plasma", "route": "oral", "dose": "40 mg/kg", "notes": "single dose", "half-life [h]": 51.9}
{"SMILES": "COCC(=O)N1CCc2[nH]c3c(Cl)c(Cl)ccc3c2[C@@H]1C", "host": "C57BL/6 mouse", "matrix": "blood", "route": "oral", "dose": "20 mg/kg", "half-life [h]": 4.82}
{"SMILES": "Cc1ncsc1-c1ccc([C@H](C)NC(=O)[C@@H]2C[C@@H](O)CN2C(=O)[C@@H](NC(=O)CCCCCCCCCCC(=O)NCCCn2cc(-c3ccc4c(c3)CCN4C(=O)Cc3cccc(OC(F)(F)F)c3)c3c(N)ncnc32)C(C)(C)C)cc1", "host": "mouse", "matrix": "plasma", "route": "intravenous", "dose": "1 mg/kg", "half-life [h]": 3.3}
{"SMILES": "OCc1ccc(-c2nn(Cc3ccccc3)c3ccccc23)o1", "host": "male CD-1 mouse", "matrix": "plasma", "route": "intraperitoneal", "dose": "30 mg/kg", "half-life [h]": 1.3}
{"SMILES": "Cc1ccc(OCC(=O)N[C@@H](Cc2c[nH]c3ccccc23)C(=O)OC(C)C)cc1", "host": "male Sprague-Dawley mouse", "matrix": "plasma", "route": "intravenous", "dose": "10 mg/kg", "half-life [h]": 2.2}
{"SMILES": "NCc1ccc(-c2nn(Cc3ccccc3)c3ccccc23)o1", "host": "male CD-1 mouse", "matrix": "plasma", "route": "intravenous", "dose": "5 mg/kg", "half-life [h]": 1.08}
{"SMILES": "Cc1cc(-c2ccnc3[nH]cc(F)c23)cc(F)c1[C@@]1(O)[C@H](C)CN(C(=O)CN)C[C@@H]1C", "host": "male CD-1 mouse", "matrix": "plasma", "route": "oral", "dose": "3 mg/kg", "half-life [h]": 8.5}
